High-throughput results deposited in PubChem by Sanford-Burnham Center for Chemical Genomics.
This is a sample that favours compounds with a hit; in the whole collection about 0.77% have one here.
hIAP inh: human IAP inhibitors, primary screen, biochemical, luminescence, uHTS; Intestinal-type alkaline phosphatase (Homo sapiens), P09923; purified IAP, CDP-Star luminescence, 30 min; inhibition, % at 10 µM; 330,000 compounds, 0.12% hits; AID 2544, 2010;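 active = inhibition reaching a set limit with compound at 10 µM in the primary screen, cut at about 35% in these data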;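 also: plate controls were DMSO wells with enzyme for no effect and no-enzyme buffer wells for full effect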
Target sequence (P09923 whole entry, looked up): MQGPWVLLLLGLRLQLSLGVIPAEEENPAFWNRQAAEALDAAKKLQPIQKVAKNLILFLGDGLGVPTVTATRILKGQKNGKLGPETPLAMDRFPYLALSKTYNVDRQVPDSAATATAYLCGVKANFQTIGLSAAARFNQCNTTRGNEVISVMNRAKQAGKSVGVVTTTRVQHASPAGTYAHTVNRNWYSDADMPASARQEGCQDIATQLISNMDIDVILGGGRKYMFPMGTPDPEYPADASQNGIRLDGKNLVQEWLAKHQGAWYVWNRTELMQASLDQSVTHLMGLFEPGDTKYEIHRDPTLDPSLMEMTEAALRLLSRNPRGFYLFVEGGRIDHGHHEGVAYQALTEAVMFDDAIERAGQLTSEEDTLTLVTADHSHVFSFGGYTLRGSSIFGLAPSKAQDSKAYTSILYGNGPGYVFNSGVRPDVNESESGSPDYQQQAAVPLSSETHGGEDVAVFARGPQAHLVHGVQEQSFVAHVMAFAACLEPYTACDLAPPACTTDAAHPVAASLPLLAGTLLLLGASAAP
mIAP block: inhibitors of mouse IAP, primary screen, biochemical, luminescence, uHTS. intestinal alkaline phosphatase [Mus musculus]. purified mouse IAP, CDP-Star luminescence, 30 min. inhibition, % at 10 µM. 330,000 compounds, 0.2% hits. AID 2806, 2010;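 active = inhibition of at least 40% at 10 µM in the primary screen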;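 also: plate controls were DMSO with enzyme for no effect and no enzyme wells for full effect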
bIAP activator: bovine intestinal alkaline phosphatase activators, primary screen, biochemical, bovine IAP, CDP-star luminescence; alkaline phosphatase, intestinal [Bos taurus]; purified bovine IAP, 30 min; active compounds read high; fold of DMSO-control signal, blank-subtracted; activation factor at 20 µM; 200,000 compounds, 0.17% hits;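 active = activation factor of 2 or more at 20 µM, a signal rise over negative controls twice the positive control's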
mIAP activ: activators of mouse IAP, primary screen, biochemical, luminescence, uHTS; muIAP, CDP-Star luminescence, 30 min; active compounds read high; 1 = vehicle-only enzyme signal, 0 = enzyme-free wells; 330,000 compounds, 0.24% hits; activation factor at 10 µM; intestinal alkaline phosphatase [Mus musculus];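 active = activation factor of at least 2 at 20 µM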
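System: Mouse IAP enzyme | Also added: CDP-Star substrate | Dosing: Compounds dispensed in DMSO | Schedule: 30 min enzyme-substrate-compound incubation at room temperature | Technique: Chemiluminescence readout | Control set: DMSO-only wells and no-enzyme negative control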
bIAP inhibitor: bovine intestinal alkaline phosphatase inhibitors, primary screen, selectivity assay for TNAP inhibitor project, biochemical, bovine IAP, CDP-star luminescence | AID 1019, 2008 | inhibition, % at 20 µM | purified bovine IAP, 30 min | 190,000 tested, under 10 active | alkaline phosphatase, intestinal [Bos taurus];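 active = over 50% inhibition of intestinal alkaline phosphatase at 20 µM in the single-dose screen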
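Assay system – bovine IAP enzyme · Quantity – bovine IAP at 1/65,000,000 final dilution · Detection – CDP-star luminescence signal · Times – 30 min reaction at room temperature · Also added – CDP-star substrate at 30 µM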
hIAP activ: human IAP activators, primary screen, biochemical, luminescence, uHTS; activation factor at 10 µM; 330,000 compounds, 0.16% hits; Intestinal-type alkaline phosphatase (Homo sapiens), P09923; purified human IAP, CDP-Star luminescence, 30 min; active compounds read high; 1 = vehicle-only enzyme, 0 = enzyme-free background; AID 2524, 2010;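 active = activation factor of the enzyme at least 2-fold when tested at 20 µM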
* hit, by the source's call; i = inactive; · = no result shown.

SMILES	hIAP inh	mIAP block	bIAP activator	mIAP activ	bIAP inhibitor	hIAP activ
CCc1cccc(C)c1NC(=O)COC(=O)CSCc1ccccc1	1	-7	·	1.1	·	0.99
C#CCOCCOCCOCCNc1nc(N2CCN(C(=O)[C@H](Cc3cc4ccccc4[nH]3)n3cc([C@@H](N)C(C)CC)nn3)CC2)nc(N2CCN(C(=O)[C@H](Cc3cc4ccccc4[nH]3)n3cc([C@@H](N)CC(C)C)nn3)CC2)n1 (stereo partly specified)	13	-44	5.4*	1.4	-442	0.87
O=C(c1cccc(F)c1)N1CCN(S(=O)(=O)Cc2ccccc2)CC1	-19	-8	·	1.1	·	1.2
O=C(COc1ccc(Cl)cc1Br)NC(=O)NCc1ccccc1	11	-5	6.5*	1	i	0.89
S=C(NCCCc1ccccc1)Nc1ccc(Cl)cc1	5	-165	0.9	2.7*	11	0.95
CCOc1ccccc1C(=O)OCC(=O)NCC1CCCCC1	-16	2	·	0.98	·	1.2
COc1ccc(-n2cc(CNCCc3cnc[nH]3)c(-c3cccc(F)c3)n2)cc1	-37	-2	2.9*	1	-190	1.4
C=CCN(C(=O)Nc1ccc(OC)cc1)c1nnc(-c2ccncc2)s1	-24	-15	·	1.1	·	1.2
COC(=O)c1ccc(NC(=O)Nc2ccc(F)c(Cl)c2)cc1	-29	-129	1	2.3*	-1	1.3
O=C(O)c1ccc(NS(=O)(=O)c2ccc3c(c2)C2C=CCC2C(c2ccccc2F)N3)cc1 (stereo unspecified)	7	6	0.9	0.94	11	0.93
Nc1c(N2CCOCC2)cc(Cl)c2nonc12	23	14	0.7	0.86	31	0.77
NS(=O)(=O)c1ccc(N2N=C(c3ccccc3)CC2c2ccc(F)cc2)cc1 (stereo unspecified)	-21	-108	1.4	2.1*	-41	1.2
CCOc1ccc(CNC(=O)C2CCN(c3nnc(C)c4c(C)n(-c5ccc(C)cc5)nc34)CC2)cc1	-47	14	·	0.86	·	1.5
S=C(Nc1ccc(Cl)c(Cl)c1)NC1CCN(Cc2ccccc2)CC1	-17	-115	0.9	2.2*	5	1.2
N#CC1=C(S)N(c2ccccc2)C(c2ccc(-c3ccc(Cl)c(Cl)c3)o2)NC1=O (stereo unspecified)	22	17	·	0.83	·	0.78
CCCCNC(=O)C(CC)(ONc1ccccc1C(F)(F)F)c1ccccc1OC (stereo unspecified)	7	13	·	0.87	·	0.93
Cc1ccc(NC(=O)Nc2ccccc2F)cc1S(=O)(=O)N1CCOCC1	-15	-158	·	2.6*	·	1.1
Cc1cccc(NC(=S)NC(NC(=O)c2ccco2)C(Cl)(Cl)Cl)c1 (stereo unspecified)	-2	-104	0.8	2*	19	1
CC(C)C1Cc2c(C#N)c(N)sc(=S)c2CO1 (stereo unspecified)	-10	40*	0.6	0.6	37	1.1
C=C(C)Cn1c(CN(C)Cc2ccccc2)nc2c1c(=O)n(C)c(=O)n2C	6	1	·	0.99	·	0.94
CCc1ccccc1NC(=S)NCCSc1ccc(Cl)cc1	19	-102	0.5	2*	·	0.81
Cc1ccc(CN2CCC(Oc3cccc(C(=O)NCc4cccnc4)c3)CC2)o1	-23	-3	·	1	·	1.2
Cc1ccc(CN2CCSc3ccc(C(=O)NC4CCCC4)cc32)cc1	-26	-22	·	1.2	·	1.3
O=C(CN1CCN(c2cccc(Cl)c2)CC1)c1ccc(O)cc1O	-7	1	·	0.99	·	1.1
COc1cc(NC(=O)C2CC2)c(OC)cc1NC(=O)CCC(=O)NC1CCN(Cc2ccccc2)CC1	12	1	1.2	0.99	-18	0.88
SMILES	hIAP inh	mIAP block	bIAP activator	mIAP activ	bIAP inhibitor	hIAP activ
NC(=O)c1ccsc1NC(=O)COC(=O)c1cc(Cl)ccc1O	10	-8	·	1.1	·	0.9
COc1cc([C@H]2c3[nH]c4ccccc4c3C[C@H]3C(=O)N4[C@@H](c5cc(OC)c(OC)c(OC)c5)c5[nH]c6ccccc6c5C[C@H]4C(=O)N23)cc(OC)c1OC	-9	-276	0.6	3.8*	36	1.1
Cc1cccc2sc(NNC(=O)c3cc(=O)c4ccccc4o3)nc12	-95	31	1.1	0.69	-14	2
CCCC(=O)Nc1ccc(C(=O)N/N=C/c2ccc([N+](=O)[O-])o2)cc1	-28	40*	1.4	0.6	-38	1.3
CC1(C2(O)CCCCC2)NCCc2ccccc21 (stereo unspecified)	5	-4	·	1	·	0.95
COc1ccc(CCNC(=O)c2cc(-c3ccc(Cl)c(Cl)c3)oc2C)cc1	7	-243	1.1	3.4*	-9	0.93
CC(C)CCCCCCNC(=S)Nc1ccc(S(=O)(=O)N2CCOCC2)cc1	6	-125	0.9	2.2*	6	0.94
O=C(CCNS(=O)(=O)c1cccc(C(F)(F)F)c1)NCc1ccco1	-3	-6	·	1.1	·	1
CC(C)NC[C@@H](O)c1ccc(O)c(O)c1	-5	43*	0.9	0.57	11	1.1
CCCOc1ccc(CNC(=S)NCc2ccc(OC(C)C)cc2)cc1	-22	-315	1	4.2*	-2	1.2
COCc1nnc(NC(=O)c2c(-c3c(Cl)cccc3Cl)noc2C)s1	3	-2	·	1	·	0.97
COc1ccc(/C=C(\CC(=O)O)c2nc3ccccc3o2)cc1	-13	-11	1.1	1.1	-12	1.1
Cc1ccc(NC(=O)NC2CCCc3ccccc32)cc1 (stereo unspecified)	4	-55	·	1.5	·	0.96
CSc1cccc(NC(=O)C2CCN(C(=O)c3ccccc3C)CC2)c1	-2	-24	1	1.2	-3	1
C1CCN(C2CCN(c3nc4nonc4nc3N3CCSCC3)CC2)C1	13	7	1.1	0.93	-12	0.87
O=C(NCC1CCN(Cc2ccccc2F)CC1)Nc1ccccc1F	-7	-30	·	1.3	·	1.1
